This is an account of results in ChEMBL document CHEMBL1122299, “Potential cerebral perfusion agents: synthesis and evaluation of a radioiodinated vinylalkylbarbituric acid analogue” (J Med Chem, 1983).

What all share (type): ADME, organism-based
Data set [1] deals with Rattus norvegicus. Description: Distribution of radioactivity in liver tissue of rats at 2 mins after an intravenous injection; Value expressed as mean % injected dose, Range- 2.91-3.53. As to conditions: in vivo. The essentials: (§1)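 Female Fischer 344 rats (10–12 wk, 170–200 g; food and water ad libitum) under ether received 7.95 μCi 125I-labeled agent (sp act ~155 mCi/mmol) in pH 7.4 phosphate buffer, filtered, via lateral tail vein. Four rats per time point (2 min–1 day). Killed by cervical fracture under ether; organs excised, saline-rinsed, blotted, weighed, gamma-counted; mean % injected dose/g with range.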

Data set [2] relates to Rattus norvegicus. Description: Distribution of radioactivity in liver tissue of rats at 2 hr after an intravenous injection; Value expressed as mean % injected dose, Range- 0.42-0.62. Conditions: in vivo. The procedure, abridged:
as §1

The subject of data set [3] is Rattus norvegicus. Description: Distribution of radioactivity in liver tissue of rats at 30 mins after an intravenous injection; Value expressed as mean % injected dose, Range- 0.97-1.41. Conditions: in vivo, 0.5 h. The essentials: as §1
The subject of data set [4] is Rattus norvegicus. Briefly: Distribution of radioactivity in liver tissue of rats at 4 hr after an intravenous injection; Value expressed as mean % injected dose, Range- 0.19-0.23. As to conditions: in vivo. The procedure, abridged:
as §1

Data set [5] deals with Rattus norvegicus. Description: Distribution of radioactivity in liver tissue of rats at 5 mins after an intravenous injection; Value expressed as mean % injected dose, Range- 2.49-2.82. As to conditions: in vivo. The procedure, abridged: as §1
The subject of data set [6] is Rattus norvegicus. Description: Distribution of radioactivity in lung tissue of rats at 1 day after an intravenous injection; Value expressed as mean % injected dose, Range- 0.02-0.03. Conditions: in vivo, 24 h. The procedure, abridged:
as §1

In data set [7] the test system is Rattus norvegicus. Description: Distribution of radioactivity in lung tissue of rats at 2 mins after an intravenous injection; Value expressed as mean % injected dose, Range- 1.17-1.42. As to conditions: in vivo. The procedure, abridged:
as §1

The test system of data set [8] is Rattus norvegicus. Briefly: Distribution of radioactivity in lung tissue of rats at 2 hr after an intravenous injection; Value expressed as mean % injected dose, Range- 0.47-0.58. Conditions: in vivo. The procedure, abridged: as §1
In data set [9] the test system is Rattus norvegicus. Briefly: Distribution of radioactivity in blood of rats at 30 mins after an intravenous injection; Value expressed as mean % injected dose, Range = 0.68-1.03. As to conditions: in vivo, 0.5 h. The procedure, abridged: as §1
For data set [10], the system named is Rattus norvegicus. Description: Distribution of radioactivity in blood of rats at 4 hr after an intravenous injection; Value expressed as mean % injected dose, Range- 0.45-0.48. As to conditions: in vivo. The essentials: as §1
The test system of data set [11] is Rattus norvegicus. Briefly: Distribution of radioactivity in blood of rats at 5 mins after an intravenous injection; Value expressed as mean % injected dose, Range-0.81-1. Conditions: in vivo. The procedure, abridged:
as §1

The subject of data set [12] is Rattus norvegicus. Description: Distribution of radioactivity in brain tissue of rats at 1 day after an intravenous injection; Value expressed as mean % injected dose, Range- 0.007-0.008. Conditions: in vivo, 24 h. The procedure, abridged:
as §1

The test system of data set [13] is Rattus norvegicus. Briefly: Distribution of radioactivity in brain tissue of rats at 1 hr after an intravenous injection; Value expressed as mean % injected dose, Range- 0.18-0.22. As to conditions: in vivo. The procedure, abridged: as §1
Data set [14] deals with Rattus norvegicus. Briefly: Distribution of radioactivity in brain tissue of rats at 2 mins after an intravenous injection; Value expressed as mean % injected dose, Range- 0.77-0.97. Conditions: in vivo. The essentials: as §1
The subject of data set [15] is Rattus norvegicus. Briefly: Distribution of radioactivity in brain tissue of rats at 2 hr after an intravenous injection; Value expressed as mean % injected dose, Range- 0.08-0.13. As to conditions: in vivo. The procedure, abridged:
as §1

Data set [16] deals with Rattus norvegicus. Briefly: Distribution of radioactivity in brain tissue of rats at 30 mins after an intravenous injection; Value expressed as mean % injected dose, Range- 0.25-0.37. Conditions: in vivo, 0.5 h. The essentials: as §1
The test system of data set [17] is Rattus norvegicus. Briefly: Distribution of radioactivity in brain tissue of rats at 4 hr after an intravenous injection; Value expressed as mean % injected dose, Range- 0.03-0.04. As to conditions: in vivo. The procedure, abridged:
as §1

Data set [18] deals with Rattus norvegicus. Briefly: Distribution of radioactivity in brain tissue of rats at 5 mins after an intravenous injection; Value expressed as mean % injected dose, Range- 0.74-0.94. Conditions: in vivo. The procedure, abridged:
as §1

The subject of data set [19] is Rattus norvegicus. Description: Distribution of radioactivity in heart tissue of rats at 1 day after an intravenous injection; Value expressed as mean % injected dose, Range- 0.02-0.02. Conditions: in vivo, 24 h. The essentials:
as §1

Data set [20] has as its system Rattus norvegicus. Briefly: Distribution of radioactivity in heart tissue of rats at 1 hr after an intravenous injection; Value expressed as mean % injected dose, Range- 0.5-0.63. Conditions: in vivo. The procedure, abridged: as §1
Data set [21] deals with Rattus norvegicus. Description: Distribution of radioactivity in heart tissue of rats at 2 mins after an intravenous injection; Value expressed as mean % injected dose, Range- 1.35-1.55. As to conditions: in vivo. The procedure, abridged: as §1
Data set [22] deals with Rattus norvegicus. Briefly: Distribution of radioactivity in heart tissue of rats at 2 hr after an intravenous injection; Value expressed as mean % injected dose, Range- 0.24-0.38. Conditions: in vivo. The procedure, abridged:
as §1

In data set [23] the test system is Rattus norvegicus. Description: Distribution of radioactivity in heart tissue of rats at 30 mins after an intravenous injection; Value expressed as mean % injected dose, Range- 0.55-0.82. As to conditions: in vivo, 0.5 h. The essentials: as §1
In data set [24] the test system is Rattus norvegicus. Briefly: Distribution of radioactivity in lung tissue of rats at 1 hr after an intravenous injection; Value expressed as mean % injected dose, Range- 0.66-0.77. As to conditions: in vivo. The essentials: as §1

`CCC1(CCC/C=C/I)C(=O)NC(=O)NC1=O`: the Activity in the data set on Rattus norvegicus [1] amounted to 3.19; in the data set with Rattus norvegicus [2] it was 0.5; in the data set on Rattus norvegicus [3], 1.21; with Rattus norvegicus [4], 0.21; in the data set on Rattus norvegicus [5], 2.69; with Rattus norvegicus [6] it was 0.02. Moreover, the Activity in the data set with Rattus norvegicus [7] is recorded as 1.31; with Rattus norvegicus [8], 0.52; in the data set with Rattus norvegicus [9], 0.92; in the data set with Rattus norvegicus [10], 0.46; with Rattus norvegicus [11], 0.9; with Rattus norvegicus [12], 0.007. For the same molecule, the Activity stood at 0.19 in the data set on Rattus norvegicus [13]; 0.83 with Rattus norvegicus [14]; 0.1 in the data set with Rattus norvegicus [15]; 0.33 in the data set on Rattus norvegicus [16]; 0.03 with Rattus norvegicus [17]; 0.82 with Rattus norvegicus [18]. Besides, the Activity with Rattus norvegicus [19] is listed as 0.02; in the data set with Rattus norvegicus [20], 0.56; in the data set with Rattus norvegicus [21], 1.49; with Rattus norvegicus [22] it was 0.33; with Rattus norvegicus [23], 0.71; in the data set with Rattus norvegicus [24], 0.72.
